Results reported in ChEMBL document CHEMBL5653631, “A Potent and Selective ULK1 Inhibitor Suppresses Autophagy and Sensitizes Cancer Cells to Nutrient Stress” (iScience, 2018).
Values belong to the compound of their own block, whether it stands above or below them.

Columns and labels:
[1] = biological target: Calcium/calmodulin-dependent protein kinase type 1 (Homo sapiens) (UniProt Q14012); test: Inhibition of human recombinant CaMK1a at 500 nM related to control ULK1
[2] = biological target: Mitogen-activated protein kinase 1 (Homo sapiens) (UniProt P28482); test: Inhibition of human recombinant Erk2 at 500 nM in presence of ATP by radiometric assay relative to control
Mitogen-activated protein kinase 1 (Homo sapiens), sequence (P28482 whole entry): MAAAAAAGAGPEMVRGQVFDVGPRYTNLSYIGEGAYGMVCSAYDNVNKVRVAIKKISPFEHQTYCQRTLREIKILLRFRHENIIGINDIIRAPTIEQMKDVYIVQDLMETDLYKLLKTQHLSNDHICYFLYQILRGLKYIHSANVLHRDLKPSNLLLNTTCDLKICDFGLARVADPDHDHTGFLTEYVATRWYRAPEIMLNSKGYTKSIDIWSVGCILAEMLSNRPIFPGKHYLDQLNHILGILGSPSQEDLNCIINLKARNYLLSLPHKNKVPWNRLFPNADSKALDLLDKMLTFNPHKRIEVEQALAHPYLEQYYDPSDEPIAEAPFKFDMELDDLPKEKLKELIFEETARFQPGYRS

[3] = biological target: T1, Serine/threonine-protein kinase BRSK1 (Homo sapiens) (UniProt Q8TDC3); test: Inhibition of human recombinant BRSK1 at 40 nM related to control ULK1
T1 sequence (whole entry): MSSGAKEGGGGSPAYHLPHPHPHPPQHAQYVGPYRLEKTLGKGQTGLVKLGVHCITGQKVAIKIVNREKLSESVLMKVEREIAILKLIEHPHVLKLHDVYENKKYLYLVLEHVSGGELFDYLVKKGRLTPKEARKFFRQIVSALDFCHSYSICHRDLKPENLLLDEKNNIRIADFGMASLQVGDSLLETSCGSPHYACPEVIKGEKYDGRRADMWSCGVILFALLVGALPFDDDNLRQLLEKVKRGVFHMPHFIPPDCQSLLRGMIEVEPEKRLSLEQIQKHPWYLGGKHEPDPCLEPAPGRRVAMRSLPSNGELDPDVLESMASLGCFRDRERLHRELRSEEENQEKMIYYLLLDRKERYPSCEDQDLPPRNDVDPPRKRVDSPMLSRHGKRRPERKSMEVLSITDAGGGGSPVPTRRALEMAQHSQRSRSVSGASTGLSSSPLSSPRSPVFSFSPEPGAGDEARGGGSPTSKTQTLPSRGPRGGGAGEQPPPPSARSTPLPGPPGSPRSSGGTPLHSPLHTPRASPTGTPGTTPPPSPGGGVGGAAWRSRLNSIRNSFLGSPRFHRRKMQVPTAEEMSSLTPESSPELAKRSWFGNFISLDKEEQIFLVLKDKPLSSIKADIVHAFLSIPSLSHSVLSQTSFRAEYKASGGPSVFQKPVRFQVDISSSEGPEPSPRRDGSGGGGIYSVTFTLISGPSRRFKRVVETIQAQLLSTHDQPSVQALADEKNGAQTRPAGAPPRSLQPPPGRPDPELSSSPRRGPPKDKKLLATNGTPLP

[4] = biological target: T2, Serine/threonine-protein kinase PLK4 (Homo sapiens) (UniProt O00444); test: Inhibition of human recombinant PLK4 at 40 nM in presence of ATP by radiometric assay relative to control
T2 sequence (whole entry): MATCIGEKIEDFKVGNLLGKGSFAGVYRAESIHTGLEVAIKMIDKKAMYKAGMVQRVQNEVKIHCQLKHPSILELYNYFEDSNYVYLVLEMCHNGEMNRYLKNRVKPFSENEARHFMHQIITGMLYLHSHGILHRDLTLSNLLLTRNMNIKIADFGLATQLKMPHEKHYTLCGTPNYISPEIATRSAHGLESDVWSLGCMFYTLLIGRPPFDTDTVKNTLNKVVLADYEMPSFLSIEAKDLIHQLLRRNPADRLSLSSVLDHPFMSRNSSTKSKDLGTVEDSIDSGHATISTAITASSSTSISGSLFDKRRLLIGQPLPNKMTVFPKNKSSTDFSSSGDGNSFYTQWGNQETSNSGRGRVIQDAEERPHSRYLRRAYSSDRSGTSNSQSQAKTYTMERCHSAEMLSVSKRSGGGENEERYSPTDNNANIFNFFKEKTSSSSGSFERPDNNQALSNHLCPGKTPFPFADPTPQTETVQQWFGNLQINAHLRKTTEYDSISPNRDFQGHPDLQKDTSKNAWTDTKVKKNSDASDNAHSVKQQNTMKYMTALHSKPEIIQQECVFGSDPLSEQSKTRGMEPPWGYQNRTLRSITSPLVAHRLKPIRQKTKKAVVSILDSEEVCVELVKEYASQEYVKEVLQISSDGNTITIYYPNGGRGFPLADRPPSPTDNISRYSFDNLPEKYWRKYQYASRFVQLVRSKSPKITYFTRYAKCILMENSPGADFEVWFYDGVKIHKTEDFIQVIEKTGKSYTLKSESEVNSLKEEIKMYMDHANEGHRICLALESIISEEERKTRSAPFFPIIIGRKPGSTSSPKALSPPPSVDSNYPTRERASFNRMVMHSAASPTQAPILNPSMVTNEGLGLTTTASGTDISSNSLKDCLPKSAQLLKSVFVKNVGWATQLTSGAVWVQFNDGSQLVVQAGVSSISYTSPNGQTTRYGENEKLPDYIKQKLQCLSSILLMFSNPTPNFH

[5] = biological target: T3, Activin receptor type-1 (Homo sapiens) (UniProt Q04771); test: Inhibition of human recombinant ALK2 at 15 nM in presence of ATP by radiometric assay relative to control
T3 sequence (whole entry): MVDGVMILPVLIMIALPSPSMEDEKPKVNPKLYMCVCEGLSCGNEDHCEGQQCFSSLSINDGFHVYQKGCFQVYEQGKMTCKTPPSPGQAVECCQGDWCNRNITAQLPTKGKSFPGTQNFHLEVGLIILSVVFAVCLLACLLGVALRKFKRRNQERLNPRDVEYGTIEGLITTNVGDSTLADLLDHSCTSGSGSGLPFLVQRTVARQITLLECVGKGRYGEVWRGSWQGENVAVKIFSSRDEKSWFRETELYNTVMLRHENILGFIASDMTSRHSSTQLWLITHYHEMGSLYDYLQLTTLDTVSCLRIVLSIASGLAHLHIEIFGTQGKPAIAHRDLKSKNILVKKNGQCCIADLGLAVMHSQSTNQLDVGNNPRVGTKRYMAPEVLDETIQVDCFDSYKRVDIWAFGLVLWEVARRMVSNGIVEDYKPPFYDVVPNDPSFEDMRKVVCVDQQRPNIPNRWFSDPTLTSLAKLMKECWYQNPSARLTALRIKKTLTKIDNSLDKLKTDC
Method in brief: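 Panel of 327 recombinant human kinases, each assayed in vitro by radiometric activity assay in duplicate at a single inhibitor concentration per compound, chosen with reference to its ULK1 inhibition. Activity remaining was expressed as percent of vehicle control, and percent inhibition was calculated as 100 minus percent activity remaining.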

[6] = biological target: Serine/threonine-protein kinase 26 (Homo sapiens) (UniProt Q9P289); test: Inhibition of human recombinant MST4 at 15 nM related to control ULK1
Serine/threonine-protein kinase 26 (Homo sapiens), sequence (Q9P289 2-416 limits assumed): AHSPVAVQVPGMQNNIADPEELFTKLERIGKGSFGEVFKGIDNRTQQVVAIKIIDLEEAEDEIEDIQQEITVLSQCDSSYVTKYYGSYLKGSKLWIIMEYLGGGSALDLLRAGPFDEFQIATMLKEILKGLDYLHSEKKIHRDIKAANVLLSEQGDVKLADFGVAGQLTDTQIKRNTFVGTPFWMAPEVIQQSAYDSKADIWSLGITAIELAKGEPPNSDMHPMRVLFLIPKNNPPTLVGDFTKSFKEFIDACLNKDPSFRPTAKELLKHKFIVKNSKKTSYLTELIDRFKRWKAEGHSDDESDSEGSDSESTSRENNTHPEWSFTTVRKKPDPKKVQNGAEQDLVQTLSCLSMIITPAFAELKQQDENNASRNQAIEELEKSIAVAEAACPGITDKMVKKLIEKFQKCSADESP

Calcium/calmodulin-dependent protein kinase type 1 (Homo sapiens), sequence (Q14012 whole entry, looked up): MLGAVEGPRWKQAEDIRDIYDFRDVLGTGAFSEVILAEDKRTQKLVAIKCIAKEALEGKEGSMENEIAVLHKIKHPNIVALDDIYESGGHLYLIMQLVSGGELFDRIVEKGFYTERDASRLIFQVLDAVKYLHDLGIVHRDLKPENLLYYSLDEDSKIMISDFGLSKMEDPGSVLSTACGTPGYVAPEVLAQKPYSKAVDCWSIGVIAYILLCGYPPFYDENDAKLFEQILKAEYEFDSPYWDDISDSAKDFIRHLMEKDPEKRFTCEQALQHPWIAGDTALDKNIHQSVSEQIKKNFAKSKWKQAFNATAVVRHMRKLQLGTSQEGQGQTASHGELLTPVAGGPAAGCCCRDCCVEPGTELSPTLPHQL

fold change (FC) [1]: 0
inhibition [2]: 0%
SMILES: CNC(=O)c1ccccc1Oc1nc(Nc2cc(OC)c(OC)c(OC)c2)ncc1Br

fold change (FC) [3]: 0.03
inhibition [4]: 7%
SMILES: O=C(N[C@@H](C1CC1)C(F)(F)F)c1cc(-c2cnn3cc(-c4ccc(F)cc4)cnc23)cs1

inhibition [5]: 26%
fold change (FC) [6]: 0
SMILES: CC(C)[C@H](NC(=O)c1cc(-c2cnn3cc(-c4ccc(OCCN5CCCCC5)cc4)cnc23)cs1)C(F)(F)F
